Series [1] has as its system osteoclastogenesis. Conditions: in vitro; cited from earlier work.
Series [2] deals with IKKβ. As to conditions: cited from earlier work.
Series [3] relates to NF-kB pathway. As to conditions: mouse RAW264.7 macrophages; cited from earlier work.
The conditions of series [4]: athymic nude mice, cited from earlier work.
Series [5] deals with SCC Tu212 xenograft tumors. Conditions: cited from earlier work.
Series [6] is described as follows: EF-24 stability in mouse plasma. The series is classed as in vitro ADME. Conditions: for Half-life in plasma: mouse plasma, 4°. In short, it runs like this: (§1)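 Test compound at 31.25 or 1000 nM was held in plasma at 4°C and 37°C for 24 h. Plasmas: mouse and rat from heparin-CPD blood, dog heparinised, human from healthy volunteers. Aliquots at 5, 15 and 30 min and 1, 2, 4, 6 and 24 h went into silanized tubes, were frozen at −20°C, then protein-precipitated with methanol. Samples were quantified by LC/MS/MS (m/z 312→149) against an internal standard. Half-lives were derived from loss over time.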

For series [7], the system named is HCT-116 human colon tumor xenograft. As to conditions: cited from earlier work.
The nature of series [8]: Light sensitivity during assay development. The series is classed as physicochemical. Conditions: second peak prevented by aluminum foil or amber vials.
Series [9] has as its system human α1-acid glycoprotein. Kind of series: Binding to α1-acid glycoprotein by ultracentrifugation. Conditions: α1-acid glycoprotein 1 mg/ml. Summed up:
(§2)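 Ultracentrifugation binding assay. Matrices were thawed mouse, rat, dog or human plasma, human serum albumin (40 mg/ml in PBS, pH 7.4) or α1-acid glycoprotein (1 mg/ml). Samples were incubated 30 min at 37°C, then spun at 90,000 rpm for 3 h at 4°C. Drug was measured by LC/MS/MS before and after spinning, with upper supernatant taken as unbound. Supernatant protein-free status was confirmed by DC protein assay. Binding was calculated from percent recovered.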

In series [10] the test system is NCI anti-cancer cell line screen. Conditions: read-out: Mean GI50; cited from earlier work.
The nature of series [11]: NADPH-dependent metabolism in mouse liver microsomes. The series is classed as in vitro ADME. As to conditions: 10 μM, 15-minute incubation. Summed up: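 Liver microsomes came from male CD2F1 mice, untreated or given phenobarbital (80 mg/kg) or 3-methylcholanthrene (20 mg/kg) i.p. for 3 days. Microsomes were isolated on day 4 by differential centrifugation. Test compound at 10 µM was incubated at 37°C with 0.2–1 mg/ml protein, 1.0 mM NADPH, 5 mM MgCl2 and 100 mM potassium phosphate, pH 7.4, for 15 min. Controls lacked NADPH. Reactions were stopped with ice-cold methanol, and remaining drug was measured by LC/MS/MS.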

Series [12] can be described thus: EF-24 stability in rat plasma. It counts as in vitro ADME. As to conditions: for Half-life in plasma: 4°. Summed up:
as §1

Series [13] is described as follows: Partition ratio and stability in fresh mouse whole blood. It counts as in vitro ADME. Conditions: 24-hour incubation in whole blood at 37°C. In short, it runs like this:
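Fresh mouse whole blood (heparin in citrate-phosphate-dextrose) was spiked in silanized amber vials and kept on ice or at 37°C for 24 h. On ice, aliquots were taken at 0, 5, 15, 30, 60, 120 and 240 min. Red cells were pelleted at 10,000 rpm for 3 min, and plasma was frozen at −20°C before LC/MS/MS. For partitioning, equal amounts (3.9–2000 nM) went into plasma and whole blood.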

Series [14] can be described thus: NADPH-dependent metabolism in human liver microsomes. The series is classed as in vitro ADME. As to conditions: 10 μM, 120 minutes (Fig 4 legend). Summed up: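 Pooled human liver microsomes came from livers unsuitable for transplantation. They were preincubated 2 min in 100 mM potassium phosphate (pH 7.4), 5 mM MgCl2 ± 1.0 mM NADPH at 37°C. Reactions were started with test compound (10 µM) at 0.2–1 mg/ml protein and ran 120 min. NADPH-free incubations served as controls. Reactions were quenched with ice-cold methanol (2:1), and remaining drug was quantified by LC/MS/MS.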
(In general: Liver microsomes are a subcellular fraction often used to study metabolism.)

The target in series [15] is human serum albumin (Homo sapiens, UniProt P02768). As to the kind of experiment: Binding to human serum albumin by ultracentrifugation. Conditions: human serum albumin 40 mg/ml in phosphate buffered saline, pH 7.4. Summed up:
as §2

A short description of series [16]: EF-24 stability in human plasma. It counts as in vitro ADME. Conditions: for half-life at 31.25 nM / half-life at 1000 nM: human, plasma, Half-life in plasma. In short, it runs like this: as §1
A short description of series [17]: EF-24 stability in dog plasma. The series is classed as in vitro ADME. As to conditions: for Half-life in plasma: dog plasma, 4°. In short, it runs like this: as §1
Series [18] in a line: Pharmacokinetics in male CD2F1 mice. It counts as in vivo, mouse. Conditions: for Bioavailability: by comparison of AUC values. Summed up: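 Male CD2F1 mice (19–26 g) received 10 mg/kg in D5W:DMSO (9:1) by tail-vein i.v., i.p. or oral gavage. Cardiac-puncture blood was drawn under methoxyflurane, two mice per time point, at 3–240 min (i.v.) or 3–480 min (i.p., oral). Plasma was analysed by LC/MS/MS. Half-life came from compartmental and AUC/CL from noncompartmental analysis of mean concentrations, bioavailability from AUC ratios. Urine was pooled over 24 h after 25 or 32 mg/kg i.v.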

In series [19] the test system is MiPaPc xenografts. As to conditions: 10 and 20 mg/kg i.p., ref Manuscripts in preparation 2013; cited from earlier work.
In series [20] the test system is osteoblastic differentiation and mineralization. Conditions: in vitro, associated with Smad signaling; cited from earlier work.
Where [21] appears, read: 10 mg/kg, intraperitoneal, male CD2F1 mice.
Setting [22] is: 10 mg/kg, oral, male CD2F1 mice.
Where [23] appears, read: male, CD2F1, mouse, plasma, ip, 10 mg/kg.
Where [24] appears, read: male, CD2F1, mouse, plasma, iv, 10 mg/kg.
Setting [25] is: male, CD2F1, mouse, plasma, po, 10 mg/kg.

For orientation: half-life means the time in which the quantity being followed falls by half. The term GI50 denotes the concentration at which growth is held to half of that of the control. One may read the Cmax as the highest concentration seen after dosing. As usually defined, the AUC is concentration integrated over time. A high value points to more exposure. Broadly, the Tmax is the time from dosing to the highest level. What is called Vd is a proportionality between amount in the body and measured concentration, not a real space. Read a high Vd as wide distribution into tissue. Usually clearance stands for a measure of how efficiently the substance is removed, as volume per time. Read a low clearance as inefficient removal.

Like-named read-outs stand apart in the source and are kept apart here.

Chain of human serum albumin (P02768 25-609): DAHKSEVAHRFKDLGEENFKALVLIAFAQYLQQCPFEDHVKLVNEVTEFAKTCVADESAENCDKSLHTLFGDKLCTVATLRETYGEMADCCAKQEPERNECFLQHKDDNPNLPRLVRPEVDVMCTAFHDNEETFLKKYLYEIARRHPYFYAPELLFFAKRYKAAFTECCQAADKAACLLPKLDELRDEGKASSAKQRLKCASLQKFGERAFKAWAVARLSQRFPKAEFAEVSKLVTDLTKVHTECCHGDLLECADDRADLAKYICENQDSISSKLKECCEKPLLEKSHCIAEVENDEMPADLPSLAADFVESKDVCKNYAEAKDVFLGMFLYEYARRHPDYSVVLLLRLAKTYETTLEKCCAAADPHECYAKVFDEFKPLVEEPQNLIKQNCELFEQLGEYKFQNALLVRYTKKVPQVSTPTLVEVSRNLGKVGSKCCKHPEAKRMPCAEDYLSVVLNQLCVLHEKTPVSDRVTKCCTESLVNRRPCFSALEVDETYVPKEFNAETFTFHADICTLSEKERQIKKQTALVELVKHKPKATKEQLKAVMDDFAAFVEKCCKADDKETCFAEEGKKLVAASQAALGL

Consider `O=C1C(=Cc2ccccn2)CNCC1=Cc1ccccn1` [EF31, 3,5-Bis(2-pyridinylmethylidene)-4piperidone], for which the “Effect on osteoclastogenesis as compared with curcumin” value in [1] was “suppressive effect”. Also, in series [2], the “Fold more effective inhibition of IKKβ vs. EF24” value is ~ 65 fold. In addition, in series [3], the “Fold more potent blocker of NF-kB pathway activity than EF24” value is 7 fold and the “Fold more potent blocker of NF-kB pathway activity than curcumin” value is over 10 fold. Further, the “Average AUC(0-∞)” value in series [4] (15 mg/kg i.p.) is recorded as 3386 h x ng mL^−1. Besides, in series [4] (25 mg/kg i.p.), the “Average AUC(0-∞)” value is on record as 7769 h x ng mL^−1. In addition, in [5] (15 and 25 mg/kg i.p.), the “Effect on xenograft tumors” value is recorded as “dose-response”.

Take `CC(=O)O.O=C1C(=Cc2ccccc2F)CNCC1=Cc1ccccc1F` [EF-24, 3,5-bis[(2-fluorophenyl)methylene]-4-piperidinone acetate]: the Half-life in plasma result in [6] (31.25 nM) is “Stable”; in series [6] (1000 nM) it was “Stable”; in [12] (rat plasma, 31.25 nM), “Stable”; in series [12] (rat plasma, 1000 nM), “Stable”; in series [17] (31.25 nM), “Stable”; in series [17] (1000 nM), “Stable”. Further, the half-life in series [6] (mouse, plasma) is 11 h; in [17] (dog, plasma), 35 h; in series [18] (male, CD2F1, mouse, plasma, ip, 10 mg/kg, t1/2z, intraperitoneal, male CD2F1 mice), about 3.33 h; in series [18] (male, CD2F1, mouse, plasma, iv, 10 mg/kg, t1/2z (terminal elimination half-life), male CD2F1 mice) it was 1.23 h; in series [18] (male, CD2F1, mouse, plasma, iv, 10 mg/kg, t1/2β, male CD2F1 mice), 0.09 h; in series [18] (male, CD2F1, mouse, plasma, po, 10 mg/kg, t1/2z, male CD2F1 mice), about 3.33 h. Moreover, the half-life at 31.25 nM in series [6] (mouse, plasma) is 12 h; in series [12] (rat, plasma), 50 h; in series [16] (4°) it was 84 h; in series [16] (37°) it was 79 h; in [17] (dog, plasma) it was 36 h. The half-life at 1000 nM in series [6] (mouse, plasma) was 10 h; in series [12] (rat, plasma), 66 h; in series [16] (4°), 100 h; in series [16] (37°), 58 h; in series [17] (dog, plasma) it was 33 h. In addition, in series [7] (dose of 200 μg/kg), the “Tumor growth in vivo” value is given as “inhibited tumor growth”. For the same compound, in series [7] (mice, little apparent toxicity, no reference given), the “Growth of HCT-116 human colon tumor xenograft” value is recorded as “potent growth inhibition”. Further, in series [8], the Stability to light entry is reported as “light sensitivity”. Further, the Percent bound is on record as under 20% in series [9] and 95-100% in series [15]. For the same compound, the GI50 in series [10] was 700 nM. For the same compound, the “EF-24 consumed by NADPH-dependent metabolism” value in series [11] (liver microsomes from 3MC-pretreated mice) is given as 54%; in series [11] (liver microsomes from PB-pretreated mice), 41%; in series [11] (liver microsomes from untreated mice) it was 40%; in [14], over 70%. For the same compound, the Stability in plasma result was “stable” in series [12] (rat plasma, 24-hour period) and “stable” in [16] (24-hour period). In series [13], the “Stability in whole blood” value is given as “Multi-exponential loss”. Also, the “Time of secondary peak concentration” value in series [18] (10 mg/kg, i.p., male CD2F1 mice, plasma) was 360 min. In addition, in series [18] (10 mg/kg, i.v., male CD2F1 mice), the Peak plasma concentration was 2.5 µM. The Bioavailability amounted to 34.7% in [18] (10 mg/kg, intraperitoneal) and 60.1% in series [18] (10 mg/kg, oral). The t1/2z in series [18] (setting [21]) amounted to 3.65 h; in [18] (setting [22]), 2.95 h. Also, the t1/2α amounted to 8.9 min in series [18] (setting [21]); 0.4 min in [18] (10 mg/kg, intravenous, male CD2F1 mice); 3.3 min in series [18] (setting [22]). The Cmax in series [18] (10 mg/kg, intraperitoneal, male CD2F1 mice, plasma) was 833 nM; in series [18] (10 mg/kg, oral, male CD2F1 mice, plasma), 882 nM; in [18] (male, CD2F1, mouse, plasma, iv, 10 mg/kg, Cmax, male CD2F1 mice), 2490 nM. In addition, the values for the AUC in series [18] (setting [23]), in series [18] (setting [24]) and in [18] (setting [25]) were 0.346 µM·h, 0.996 µM·h and 0.599 µM·h, respectively. Also, the Tmax is 3 min in series [18] (setting [23]), 2.7 min in series [18] (setting [24]) and 3 min in series [18] (setting [25]). The same compound had a Vd in series [18] (setting [24]) of 4.85 L/kg. Besides, in series [18] (setting [24]), the clearance was 482 mL/min/kg. Moreover, the “EF-24 in 24-hour pooled urine” value in series [18] (mice administered 25 mg/kg or 32 mg/kg intravenously) is on record as “not detected”.

For `CN1C/C(=C\c2ccccn2)C(=O)/C(=C/c2ccccn2)C1` [UBS-109], the Effect on xenografts result in series [19] is on record as “dose response”; in series [5] (50, 100 and 150 mg/kg p.o., ref Manuscripts in preparation 2013), “dose response”. Also, the “Effect on osteoblastic differentiation and mineralization” value in series [20] is on record as “unique stimulatory effect”. Further, in [1], the “Effect on osteoclastogenesis as compared with curcumin” value is reported as “suppressive effect”.

(Values after paper PMC4392893 (Cancer chemotherapy and pharmacology, 2014).)
